This is an account of results in ChEMBL document CHEMBL2163220 (J Med Chem, 2012).

Activity calls are given as the source filed them. The calls are words filed in the database; no cut-off is given here.

Common to all, as to type: functional, cell-based
Assay [1] relates to T1, Androgen receptor (Homo sapiens), P10275 [W742C].
T1 sequence (whole entry): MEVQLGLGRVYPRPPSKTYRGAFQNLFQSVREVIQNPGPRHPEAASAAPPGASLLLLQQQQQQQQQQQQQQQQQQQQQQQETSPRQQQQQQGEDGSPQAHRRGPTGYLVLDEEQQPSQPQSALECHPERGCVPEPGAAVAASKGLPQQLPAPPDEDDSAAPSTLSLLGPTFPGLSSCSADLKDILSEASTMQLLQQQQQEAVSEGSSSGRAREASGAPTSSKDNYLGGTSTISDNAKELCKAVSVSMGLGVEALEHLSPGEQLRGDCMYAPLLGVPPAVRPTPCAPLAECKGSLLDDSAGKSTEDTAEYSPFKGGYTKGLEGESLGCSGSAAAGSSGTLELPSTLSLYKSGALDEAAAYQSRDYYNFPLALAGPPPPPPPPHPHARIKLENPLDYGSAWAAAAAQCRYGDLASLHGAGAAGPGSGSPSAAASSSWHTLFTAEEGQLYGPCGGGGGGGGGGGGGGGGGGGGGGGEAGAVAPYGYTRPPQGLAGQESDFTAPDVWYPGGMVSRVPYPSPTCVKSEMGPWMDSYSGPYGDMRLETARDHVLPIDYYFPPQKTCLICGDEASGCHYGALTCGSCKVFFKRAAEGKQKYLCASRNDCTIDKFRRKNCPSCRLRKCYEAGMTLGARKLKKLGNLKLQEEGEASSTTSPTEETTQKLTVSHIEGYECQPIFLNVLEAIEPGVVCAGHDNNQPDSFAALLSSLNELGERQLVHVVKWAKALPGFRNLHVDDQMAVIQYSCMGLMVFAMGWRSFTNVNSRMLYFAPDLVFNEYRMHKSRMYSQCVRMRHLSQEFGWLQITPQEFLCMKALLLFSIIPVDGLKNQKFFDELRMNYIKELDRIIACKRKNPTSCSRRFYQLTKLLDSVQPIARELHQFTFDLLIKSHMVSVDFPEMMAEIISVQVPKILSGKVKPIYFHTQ
Briefly: Antagonist activity at androgen receptor W741C mutant expressed in human PC3 cells assessed as reduction in DHT-induced receptor transactivation at 0.1 to 1 uM by luciferase reporter gene assay. Conditions: PC-3. A digest of the protocol: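 Full-length wild-type or mutant AR plasmid transiently transfected into PC-3 cells with MMTV-luc and Renilla luciferase reporters. Cells treated with DMSO vehicle or compound at 0.1 and 1 μM, alone or with 0.1 nM DHT. Luciferase read as relative luciferase units. Run in triplicate.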

For another assay, the system named is PC-3. Briefly: Effect on in Maspin expression in human PC3 cells deficient in wild type androgen receptor at 5 uM by luciferase reporter gene assay. A digest of the protocol:
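PC-3 cells were transfected with maspin-luc, with or without cotransfected AR. Cells were exposed to DMSO vehicle or compound at 2.5 and 5 μM. Luciferase activity was measured in triplicate.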
For orientation: A reporter such as luciferase makes a cellular process visible.

Assay [2] deals with LNCaP. Briefly: Cytotoxicity against human LNCAP cells incubated for 72 hrs by MTT assay. A digest of the protocol: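 MTT assay run across a panel of prostate cancer cell lines.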
Assay [3] deals with T2, Progesterone receptor (Homo sapiens) (UniProt P06401).
T2 sequence (whole entry): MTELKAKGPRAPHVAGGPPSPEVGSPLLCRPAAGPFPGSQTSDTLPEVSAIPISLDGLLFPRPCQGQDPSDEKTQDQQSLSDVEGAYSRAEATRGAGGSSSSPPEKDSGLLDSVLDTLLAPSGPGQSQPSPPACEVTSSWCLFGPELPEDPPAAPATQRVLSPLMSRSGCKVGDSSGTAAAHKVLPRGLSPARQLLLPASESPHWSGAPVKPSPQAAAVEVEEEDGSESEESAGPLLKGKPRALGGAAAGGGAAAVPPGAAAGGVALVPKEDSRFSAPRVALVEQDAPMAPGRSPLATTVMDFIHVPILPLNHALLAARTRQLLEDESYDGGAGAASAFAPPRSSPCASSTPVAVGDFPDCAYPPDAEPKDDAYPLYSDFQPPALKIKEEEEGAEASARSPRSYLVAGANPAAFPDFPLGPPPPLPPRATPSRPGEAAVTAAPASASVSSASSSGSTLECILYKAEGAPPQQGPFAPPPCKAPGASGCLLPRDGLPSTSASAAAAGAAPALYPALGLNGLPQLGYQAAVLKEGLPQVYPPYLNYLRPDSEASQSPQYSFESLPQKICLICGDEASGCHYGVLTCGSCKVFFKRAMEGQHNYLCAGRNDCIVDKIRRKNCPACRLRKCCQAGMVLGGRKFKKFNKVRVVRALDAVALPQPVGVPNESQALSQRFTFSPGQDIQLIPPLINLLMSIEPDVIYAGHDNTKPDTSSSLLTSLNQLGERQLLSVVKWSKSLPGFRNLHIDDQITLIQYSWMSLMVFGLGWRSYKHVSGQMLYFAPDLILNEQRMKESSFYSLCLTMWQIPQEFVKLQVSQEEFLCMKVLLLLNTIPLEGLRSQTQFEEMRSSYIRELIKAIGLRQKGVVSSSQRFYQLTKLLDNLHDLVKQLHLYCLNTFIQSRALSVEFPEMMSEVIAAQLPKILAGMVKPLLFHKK
Briefly: Antagonist activity at progesterone receptor in human PC3 cells assessed as reduction in R5020-inducedreceptor transactivation at 1 uM by luciferase reporter gene assay. The conditions noted are these: PC-3. In a few lines:
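PC-3 cells lack detectable PR, so they were cotransfected with a PR expression plasmid and the MMTV-luc reporter. Compound tested at 1 μM, alone or against transactivation induced by 10 nM R5020. Read-out was luciferase reporter activity.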

For assay [4], the system named is LNCaP. Briefly: Induction of apoptosis in human LNCAP cells assessed as PARP cleavage activation incubated for 24 hrs by Western blotting. A digest of the protocol:
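LNCaP cells in complete medium were exposed to DMSO or compound at 1, 2.5 and 5 μM for 24 h. Western blot measured AR, maspin, caspase-3 activation and PARP cleavage, with β-actin as loading control.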
In general terms: Immunoblotting shows a protein as a band on a membrane.

As for `Cc1coc2c1C(=O)C(=O)c1c-2ccc2c1CCCC2(C)C` [TANSHINONE IIA], in assay [1], the outcome was Active. Further, the result (in the assay with PC-3; in assay [3]) was inactive. Also, the IC50 (commonly the concentration that gives 50% inhibition) with LNCaP [2] worked out at 500 nM. In the assay on LNCaP [4], the Activity entry is “Dose-dependent effect”.
